Measured values from ChEMBL document CHEMBL1125740, “Heterocyclic quinones. 17. A new in vivo active antineoplastic drug: 6,7-bis(1-aziridinyl)-4-[[3-(N,N-dimethylamino)propyl]amino]-5,8- quinazolinedione” (J Med Chem, 1991).
Several values for one entry are separate records, joined by “and”; a condition that tells them apart may be missing. Equal entries are not always repeated.

Columns and labels:
[1] = test system: L1210; test: Inhibitory activity against L1210 cell growth; format: functional, cell-based; details: Mus musculus
How it was run: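 L1210 cells were grown in RPMI 1640 with 2 mM glutamine and 20% heat-inactivated horse serum at 37 °C under 5% CO2. Drug was added in DMSO (0.5% final) to exponential cells seeded at 0.8×10^5 cells/mL. Coulter counts were done in triplicate at 48 h. IC50 was taken from a regression of probit % growth inhibition against log dose, from one experiment.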

[2] = test system: P388; test: (§1) Compound was evaluated in vivo for antitumor activity after intraperitoneal administration against P388 (1303) for change in body weight at an optimal dose of 1 mg/kg/injection; format: functional, Mus musculus
[3] = test system: P388; test: (§2) Compound was evaluated in vivo for antitumor activity after intraperitoneal administration against P388 (1303) for mortality range at an optimal dose of 1 mg/kg/injection; format: functional, Mus musculus
[4] = test system: P388; test: (§3) Compound was evaluated in vivo for antitumor activity after intraperitoneal administration against P388 (1303) for tumor free survivors at an optimal dose of 1 mg/kg/injection; format: functional, Mus musculus
[5] = test system: P388; test: (§4) Compound was evaluated in vivo for antitumor activity after intraperitoneal administration against P388 (1303) for median day of death at an optimal dose of 1 mg/kg/injection; format: functional, Mus musculus
[6] = test system: P388; test: (§5) Compound was evaluated in vivo for antitumor activity after intraperitoneal administration against P388 (1303) for % increase in life span at an optimal dose of 1 mg/kg/injection; format: functional; details: Mus musculus, P388, ip
[7] = test system: P388; test: as §2; format: functional, Mus musculus; remark: listed apart in the source
[8] = test system: P388; test: Compound was evaluated in vivo for antitumor activity after intraperitoneal administration against P388 (1303) for total dose at an optimal dose of 1 mg/kg/injection; format: functional, Mus musculus
[9] = test system: P388; test: as §3; format: functional, Mus musculus; remark: listed apart in the source
[10] = test system: P388; test: Compound was evaluated in vivo for antitumor activity after intraperitoneal administration against P388/L-PAM for total dose at an optimal dose of 1 mg/kg/injection; format: functional, Mus musculus
[11] = test system: P388; test: as §4; format: functional, Mus musculus; remark: listed apart in the source
[12] = test system: P388; test: as §5; format: functional; details: Mus musculus, P388, ip; remark: listed apart in the source
[13] = test system: P388; test: as §1; format: functional, Mus musculus; remark: listed apart in the source
[14] = test system: Mus musculus; test: Compound was evaluated in vivo for antitumor activity against colon adenocarcinoma after injecting the compound intraperitoneally for median tumor burden; format: functional
[15] = test system: Mus musculus; test: Compound was evaluated in vivo for antitumor activity against colon adenocarcinoma after injecting the compound intraperitoneally for percent T/C; format: functional
[16] = test system: Mus musculus; test: Compound was evaluated in vivo for antitumor activity against colon adenocarcinoma after injecting the compound intraperitoneally for optimal dose; format: functional
[17] = test system: Mus musculus; test: Compound was evaluated in vivo for antitumor activity against colon adenocarcinoma after injecting the compound intraperitoneally for toxicity related death.; format: functional
[18] = test system: Mus musculus; test: Compound was evaluated in vivo for antitumor activity against colon adenocarcinoma after injecting the compound intraperitoneally for total dose.; format: functional
[19] = test system: P388; test: (§6) Compound was evaluated in vivo for antitumor activity after intraperitoneal administration against P388/L-PAM(14) for tumor free survivors at an optimal dose of 5 mg/kg/injection; format: functional, Mus musculus
[20] = test system: P388; test: Compound was evaluated in vivo for antitumor activity after intraperitoneal administration against P388/L-PAM(14) for median day of death at an optimal dose of 5 mg/kg/injection; format: functional, Mus musculus
[21] = test system: P388; test: Compound was evaluated in vivo for antitumor activity after intraperitoneal administration against P388/L-PAM(12) for tumor free survivors at an optimal dose of 1 mg/kg/injection; format: functional, Mus musculus
[22] = test system: P388; test: Compound was evaluated in vivo for antitumor activity after intraperitoneal administration against P388 (1303) for mortality range at an optimal dose of 5 mg/kg/injection; format: functional, Mus musculus
[23] = test system: P388; test: Compound was evaluated in vivo for antitumor activity after intraperitoneal administration against P388/L-PAM(12 for mortality range at an optimal dose of 5 mg/kg/injection; format: functional, Mus musculus
[24] = test system: P388; test: (§7) Compound was evaluated in vivo for antitumor activity after intraperitoneal administration against P388/L-PAM(14) for mortality range at an optimal dose of 5 mg/kg/injection; format: functional, Mus musculus
[25] = test system: P388; test: (§8) Compound was evaluated in vivo for antitumor activity after intraperitoneal administration against P388/L-PAM(14) for % increase in life span at an optimal dose of 5 mg/kg/injection; format: functional; details: Mus musculus, P388, ip
[26] = test system: P388; test: Compound was evaluated in vivo for antitumor activity after intraperitoneal administration against P388 (1303) for total dose at an optimal dose of 5 mg/kg/injection; format: functional, Mus musculus
[27] = test system: P388; test: (§9) Compound was evaluated in vivo for antitumor activity after intraperitoneal administration against P388/L-PAM(14) for change in body weight at an optimal dose of 5 mg/kg/injection; format: functional, Mus musculus
[28] = test system: P388; test: Compound was evaluated in vivo for antitumor activity after intraperitoneal administration against P388 (1303) for % increase in life span at an optimal dose of 5 mg/kg/injection; format: functional; details: Mus musculus, P388, ip
[29] = test system: P388; test: as §7; format: functional, Mus musculus; remark: listed apart in the source
[30] = test system: P388; test: Compound was evaluated in vivo for antitumor activity after intraperitoneal administration against P388 (1303) for change in body weight at an optimal dose of 5 mg/kg/injection; format: functional, Mus musculus
[31] = test system: P388; test: as §6; format: functional, Mus musculus; remark: listed apart in the source
[32] = test system: P388; test: Compound was evaluated in vivo for antitumor activity after intraperitoneal administration against P388/L-PAM(14) for total dose at an optimal dose of 5 mg/kg/injection; format: functional, Mus musculus
[33] = test system: P388; test: Compound was evaluated in vivo for antitumor activity after intraperitoneal administration against P388/L-PAM(12) for % increase in life span at an optimal dose of 1 mg/kg/injection; format: functional; details: Mus musculus, P388, ip
[34] = test system: P388; test: Compound was evaluated in vivo for antitumor activity after intraperitoneal administration against P388 (1303) for median day of death at an optimal dose of 5 mg/kg/injection; format: functional, Mus musculus
[35] = test system: P388; test: as §9; format: functional, Mus musculus; remark: listed apart in the source
[36] = test system: P388; test: Compound was evaluated in vivo for antitumor activity after intraperitoneal administration against P388 (1313) for total dose at an optimal dose of 5 mg/kg/injection; format: functional, Mus musculus
[37] = test system: P388; test: as §8; format: functional; details: Mus musculus, P388, ip; remark: listed apart in the source
[38] = test system: P388; test: Compound was evaluated in vivo for antitumor activity after intraperitoneal administration against P388/L-PAM(12) for total dose at an optimal dose of 5 mg/kg/injection; format: functional, Mus musculus
[39] = test system: P388; test: Compound was evaluated in vivo for antitumor activity after intraperitoneal administration against P388/L-PAM(12 for median day of death at an optimal dose of 1 mg/kg/injection; format: functional, Mus musculus
[40] = test system: P388; test: Compound was evaluated in vivo for antitumor activity after intraperitoneal administration against P388 (1303) for tumor free survivors at an optimal dose of 5 mg/kg/injection; format: functional, Mus musculus
[41] = test system: P388; test: Compound was evaluated in vivo for antitumor activity after intraperitoneal administration against P388/L-PAM(12 for change in body weight at an optimal dose of 1 mg/kg/injection; format: functional, Mus musculus

SMILES: CCN(CC)CCCC(C)Nc1ncnc2c1C(=O)C(OC)=CC2=O (configuration not stated)
- IC50 [1]: 0.435 µg/mL and 1.26 µM

SMILES: CN(CCCNc1ncnc2c1C(=O)C(N1CC1)=C(N1CC1)C2=O)CCCNc1ncnc2c1C(=O)C(N1CC1)=C(N1CC1)C2=O
- IC50 [1]: 4.8 nM

SMILES: CCN(CC)CCCNc1ncnc2c1C(=O)C(OC)=CC2=O
- IC50 [1]: 0.393 µg/mL and 1.24 µM

SMILES: COC(=O)CNc1ncnc2c1C(=O)C(OC)=CC2=O
- IC50 [1]: 1.2 µg/mL and 4.26 µM

SMILES: CN(C)CCCNc1ncnc2c1C(=O)C(N1CCCCC1)=CC2=O
- IC50 [1]: 0.406 µg/mL and 1.17 µM

SMILES: COC1=CC(=O)c2ncnc(NCCN(C)C)c2C1=O
- IC50 [1]: 0.316 µg/mL and 1.14 µM

SMILES: COC(=O)C(CC(C)C)NC(=O)C(CC(C)C)Nc1ncnc2c1C(=O)C(OC)=CC2=O (configuration not stated)
- IC50 [1]: 0.581 µg/mL and 1.3 µM

SMILES: COC1=CC(=O)c2ncnc(NCCCN(C)C)c2C1=O
- IC50 [1]: 0.501 µg/mL and 1.73 µM

SMILES: COC1=CC(=O)c2ncnc(NCCCn3cnc4c(N)ncnc43)c2C1=O
- IC50 [1]: > 10 µg/mL and > 24.6 µM

SMILES: COC1=CC(=O)c2ncnc(NCCCN(C)CCCNc3ncnc4c3C(=O)C(OC)=CC4=O)c2C1=O
- IC50 [1]: 1250 nM

SMILES: CCCC(=O)OCCNc1ncnc2c1C(=O)C(OC)=CC2=O
- IC50 [1]: 0.85 µg/mL and 2.66 µM

SMILES: COC1=CC(=O)c2ncnc(OCCOCCOCCO)c2C1=O
- IC50 [1]: > 10 µg/mL and > 29.6 µM

SMILES: COC1=CC(=O)c2ncnc(NCCO)c2C1=O
- IC50 [1]: 1.78 µg/mL and 7.13 µM

SMILES: COC(=O)C(Nc1ncnc2c1C(=O)C(OC)=CC2=O)C(C)C (configuration not stated)
- IC50 [1]: 0.825 µg/mL and 2.59 µM

SMILES: CCN(CC)CCNc1ncnc2c1C(=O)C(OC)=CC2=O
- IC50 [1]: 0.281 µg/mL and 898 nM

SMILES: O=C1C(N2CC2)=C(N2CC2)C(=O)c2ncncc21
- IC50 [1]: 80 nM

SMILES: COc1cccc2c1C(=O)c1c(O)c3c(c(O)c1C2=O)C[C@@](O)(C(C)=O)C[C@@H]3O[C@H]1C[C@H](N)[C@H](O)[C@H](C)O1 [DAUNORUBICIN]
- Change in body weight [2]: 1.4 g mouse-1
- Mortality [3]: 20 days
- Survivors [4]: 0
- Median day of death [5]: 18
- ILS at 1 mg/kg [6]: 79%
- Mortality [7]: 27 days
- Total dose [8]: 4 mg/kg
- Survivors [9]: 0
- Total dose [10]: 4 mg/kg
- Median day of death [11]: 19.5
- ILS at 1 mg/kg [12]: 63%
- Change in body weight [13]: 0.3 g mouse-1

SMILES: COc1cccc2c1C(=O)c1c(O)c3c(c(O)c1C2=O)C[C@@](O)(C(=O)CO)C[C@@H]3O[C@H]1C[C@H](N)[C@H](O)[C@H](C)O1 [DOXORUBICIN]
- IC50 [1]: 0.028 µg/mL and 48 nM

SMILES: O=c1[nH]cc(F)c(=O)[nH]1 [FLUOROURACIL]
- Tumor burden [14]: 60 mg
- T/C [15]: 14%
- Optimal dose [16]: 70 mg/kg
- Toxicity [17]: 0
- Total dose [18]: 140 mg/kg

SMILES: N[C@@H](Cc1ccc(N(CCCl)CCCl)cc1)C(=O)O [MELPHALAN]
- Survivors [19]: 0
- Median day of death [20]: 16
- Survivors [21]: 0
- Mortality [22]: 34 days
- Mortality [23]: 31 days
- Mortality [24]: 19 days
- ILS at 5 mg/kg [25]: 121%
- Total dose [26]: 5 mg/kg
- Change in body weight [27]: 0 g mouse-1
- ILS at 5 mg/kg [28]: 118%
- Mortality [29]: 34 days
- Change in body weight [30]: 0.1 g mouse-1
- Survivors [31]: 0
- Total dose [32]: 5 mg/kg
- ILS at 1 mg/kg [33]: 15%
- Median day of death [34]: 24
- Change in body weight [35]: 0.4 g mouse-1
- Total dose [36]: 5 mg/kg
- ILS at 5 mg/kg [37]: 14%
- Total dose [38]: 5 mg/kg
- Median day of death [39]: 15
- Survivors [40]: 0
- Change in body weight [41]: 0.6 g mouse-1
